Laboratory results reported in ChEMBL document CHEMBL1275429, “Pharmacodynamic characterization of ceftobiprole in experimental pneumonia caused by phenotypically diverse Staphylococcus aureus strains” (Antimicrob Agents Chemother, 2008).
Values after ≈ are worked out from the molar mass of the structure shown.

How the values were obtained:
[1] = fT>MIC required for stasis inhibition of community acquired methicillin-resistant Staphylococcus aureus 147 infection in neutropenic BALB/cAnNCr mouse; format: functional
How it was run: (§1)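 Same neutropenic murine pneumonia model, with 24-h lung log10 CFU change (5 mice per group; 1–25 mg/kg s.c., 1–5 times daily). […] ED50, ED80 and stasis exposures were taken from a sigmoid Emax fit for each isolate.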

[2] = fT>MIC required for stasis inhibition of hospital acquired methicillin-resistant Staphylococcus aureus 152 infection in neutropenic BALB/cAnNCr mouse; format: functional; how it was run: as §1
[3] = fT>MIC required for stasis inhibition of hospital acquired methicillin-resistant Staphylococcus aureus 149 infection in neutropenic BALB/cAnNCr mouse; format: functional; how it was run: as §1
[4] = fT>MIC required for stasis inhibition of methicillin-suceptible Staphylococcus aureus 29213 infection in neutropenic BALB/cAnNCr mouse; format: functional
[5] = fT>MIC required for 50% inhibition of community acquired Staphylococcus aureus 146 infection in neutropenic BALB/cAnNCr mouse; format: functional
[6] = fT>MIC required for 50% inhibition of community acquired Staphylococcus aureus 144 infection in neutropenic BALB/cAnNCr mouse; format: functional; how it was run: as §1
[7] = fT>MIC required for 50% inhibition of methicillin-susceptible Staphylococcus aureus 29213 infection in neutropenic BALB/cAnNCr mouse; format: functional
[8] = fT>MIC required for 80% inhibition of community acquired methicillin-resistant Staphylococcus aureus 147 infection in neutropenic BALB/cAnNCr mouse; format: functional; how it was run: as §1
[9] = fT>MIC required for 80% inhibition of community acquired methicillin-resistant Staphylococcus aureus 146 infection in neutropenic BALB/cAnNCr mouse; format: functional; how it was run: as §1
[10] = fT>MIC required for 80% inhibition of hospital acquired methicillin-resistant Staphylococcus aureus 152 infection in neutropenic BALB/cAnNCr mouse; format: functional; how it was run: as §1
[11] = fT>MIC required for 80% inhibition of hospital acquired methicillin-resistant Staphylococcus aureus 56 infection in neutropenic BALB/cAnNCr mouse; format: functional; how it was run: as §1
[12] = fAUC/MIC in neutropenic BALB/cAnNCr mouse plasma infected with Staphylococcus aureus at 1 to 25 mg/kg, sc administered 1 to 5 times/day after 24 hrs by HPLC; format: functional; details: route subcutaneous
How it was run: (§2)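 Exposure indices used free plasma drug, correcting with 19% mouse protein binding supplied by the sponsor. The regimens were s.c. 1–25 mg/kg given 1–5 times daily for 24 h to neutropenic mice with S. aureus pneumonia. MICs were determined in triplicate by CLSI broth microdilution. PK came from the single-dose HPLC study.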

[13] = fT>MIC in neutropenic BALB/cAnNCr mouse plasma infected with Staphylococcus aureus at 1 to 25 mg/kg, sc administered 1 to 5 times/day after 24 hrs HPLC; format: functional; details: route subcutaneous; how it was run: as §2
[14] = Elimination clearance in neutropenic BALB/cAnNCr mouse infected with Staphylococcus aureus at 10 mg/kg, sc administered as single dose after 6 hrs of infection; format: ADME, organism-based; parameters: dose 10 mg/kg, route subcutaneous; details: in vivo
How it was run: (§3)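 Neutropenic female mice (cyclophosphamide i.p. 250 mg/kg day −4, 100 mg/kg day −1) with HA-MRSA 56 pneumonia (oral inoculum, 10^7 CFU/ml in 3% mucin). Single s.c. dose in sterile water. Plasma by intracardiac puncture at 0.25–4 h, six mice per time point, stabilized with citric acid. Assayed by validated HPLC (LOQ 0.01 µg/ml). Parameters from one-compartment analysis.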

[15] = Elimination clearance in neutropenic BALB/cAnNCr mouse infected with Staphylococcus aureus at 1 mg/kg, sc administered as single dose after 6 hrs of infection; format: ADME, organism-based; parameters: dose 1 mg/kg, route subcutaneous; details: in vivo; how it was run: as §3
[16] = Elimination half life in neutropenic BALB/cAnNCr mouse infected with Staphylococcus aureus at 2.5 mg/kg, sc administered as single dose after 6 hrs of infection; format: ADME, organism-based; parameters: dose 2.5 mg/kg, route subcutaneous; details: in vivo
How it was run: (§4)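 Female BALB/cAnNCr mice (7-9 weeks, 15-22 g) made neutropenic with cyclophosphamide, 250 mg/kg i.p. on day -4 and 100 mg/kg i.p. on day -1. Infected by oral aspiration of HA-MRSA 56 (10^7 CFU/ml in 3% mucin/saline). Single s.c. dose in sterile water given 6 h post-challenge. Plasma (EDTA, citric acid-stabilized) taken at 0.25-4 h, six mice per time point. Assayed by validated HPLC (LOQ 0.01 µg/ml); one-compartment analysis.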

[17] = AUC (0 to infinity) in neutropenic BALB/cAnNCr mouse infected with Staphylococcus aureus at 25 mg/kg, sc administered as single dose after 6 hrs of infection; format: ADME, organism-based; parameters: time infinity, dose 25 mg/kg, route subcutaneous; details: plasma; how it was run: as §3
[18] = AUC (0 to infinity) in neutropenic BALB/cAnNCr mouse infected with Staphylococcus aureus at 2.5 mg/kg, sc administered as single dose after 6 hrs of infection; format: ADME, organism-based; parameters: time infinity, dose 2.5 mg/kg, route subcutaneous; details: plasma; how it was run: as §4
[19] = Tmax in neutropenic BALB/cAnNCr mouse infected with Staphylococcus aureus at 10 mg/kg, sc administered as single dose after 6 hrs of infection; format: ADME, organism-based; parameters: dose 10 mg/kg, route subcutaneous; details: in vivo; how it was run: as §3
[20] = Tmax in neutropenic BALB/cAnNCr mouse infected with Staphylococcus aureus at 1 mg/kg, sc administered as single dose after 6 hrs of infection; format: ADME, organism-based; parameters: dose 1 mg/kg, route subcutaneous; details: in vivo; how it was run: as §3
[21] = Cmax in neutropenic BALB/cAnNCr mouse infected with Staphylococcus aureus at 25 mg/kg, sc administered as single dose after 6 hrs of infection; format: ADME, organism-based; parameters: dose 25 mg/kg, route subcutaneous; details: in vivo; how it was run: as §3
[22] = system: Staphylococcus aureus; experiment: Antimicrobial activity against hospital acquired methicillin-resistant Staphylococcus aureus 152 by broth microdilution method; format: functional
How it was run: (§5)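 Broth microdilution run in triplicate following CLSI guidelines. Isolates were stored at –80°C in double-strength skim milk and subcultured twice on Trypticase soy agar with 5% sheep blood before testing.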

[23] = system: Staphylococcus aureus; experiment: Antimicrobial activity against community acquired methicillin-resistant Staphylococcus aureus 147 by broth microdilution method; format: functional; how it was run: as §5
[24] = system: Staphylococcus aureus; experiment: Antimicrobial activity against community acquired methicillin-resistant Staphylococcus aureus 146 by broth microdilution method; format: functional; how it was run: as §5
[25] = system: Staphylococcus aureus; experiment: Antimicrobial activity against methicillin-susceptible Staphylococcus aureus ATCC 25923 by broth microdilution method; format: functional; how it was run: as §5
[26] = system: Staphylococcus aureus; experiment: Antimicrobial activity against methicillin-susceptible Staphylococcus aureus ATCC 29213 by broth microdilution method; format: functional; how it was run: as §5
[27] = system: Staphylococcus aureus; experiment: Antimicrobial activity against community acquired methicillin-resistant Staphylococcus aureus 146 infected in BALB/cAnNCr mouse assessed as decrease in bacterial density in lungs at 1 to 25 mg/kg, sc administered as 1 to 5 times/day after 24 hrs […] relative to control; format: functional; details: route subcutaneous
How it was run: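 Female BALB/cAnNCr mice (7–9 weeks) were made neutropenic with cyclophosphamide i.p. at 250 mg/kg on day −4 and 100 mg/kg on day −1. Under isoflurane, mice received an oral inoculum in 3% mucin/saline, with nostrils blocked until aspiration. Drug (1–25 mg/kg s.c., once to five times daily, water vehicle) or sham started 6 h post-inoculation. Lungs were harvested at 24 h, homogenized and plated on blood and Columbia agar at 35°C. Mean log10 CFU/ml was compared with the 0-h untreated baseline; 5 mice per group.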

[28] = fT>MIC required for 80% inhibition of Staphylococcus aureus infection in neutropenic BALB/cAnNCr mouse; format: functional
[29] = fT>MIC required for stasis inhibition of Staphylococcus aureus infection in neutropenic BALB/cAnNCr mouse; format: functional

SMILES: Nc1nc(/C(=N/O)C(=O)N[C@@H]2C(=O)N3C(C(=O)O)=C(/C=C4\CCN([C@@H]5CCNC5)C4=O)CS[C@H]23)ns1 [CEFTOBIPROLE]
- fT>MIC [1]: 14.9%
- fT>MIC [2]: 13.4%
- fT>MIC [3]: 6.6%
- fT>MIC [4]: 13.3%
- fT>MIC [5]: 5.5%
- fT>MIC [6]: 13.8%
- fT>MIC [7]: 14.8%
- fT>MIC [8]: 21.6%
- fT>MIC [9]: 6%
- fT>MIC [10]: 15.9%
- fT>MIC [11]: 15.5%
- fAUC/MIC [12]: 2
- fT>MIC [13]: 3%
- CL/F [14]: 0.63 L/h/kg
- CL/F [15]: 0.54 L/h/kg
- half-life [16]: 27 min
- AUC(0-inf) [17]: 35.2 µg·h/mL
- AUC(0-inf) [18]: 2.57 µg·h/mL
- Tmax [19]: 9 min
- Tmax [20]: 28.8 min
- Cmax [21]: 38.6 µg/mL
- MIC [22]: 0.5 mg/L (≈ 0.935 µM)
- MIC [23]: 1 mg/L (≈ 1.87 µM)
- MIC [24]: 2 mg/L (≈ 3.74 µM)
- MIC [25]: 0.25 mg/L (≈ 0.468 µM)
- MIC [26]: 0.25 mg/L (≈ 0.468 µM)
- log10cfu [27]: 3.6
- fT>MIC [28]: 17%
- fT>MIC [29]: 11%
